Test results from ChEMBL document CHEMBL4765491, “Discovery of Potent and Selective Methylenephosphonic Acid CD73 Inhibitors” (J Med Chem, 2021).

What was measured:
Format in all cases: cell-based
[1] = target: T1, 5'-nucleotidase (Mus musculus, UniProt Q61503); test: Inhibition of mouse CD73 expressed in CHO cells incubated for 60 mins before addition of AMP and further incubated for 60 mins by colorimetric assay
T1 sequence (Q61503 whole entry): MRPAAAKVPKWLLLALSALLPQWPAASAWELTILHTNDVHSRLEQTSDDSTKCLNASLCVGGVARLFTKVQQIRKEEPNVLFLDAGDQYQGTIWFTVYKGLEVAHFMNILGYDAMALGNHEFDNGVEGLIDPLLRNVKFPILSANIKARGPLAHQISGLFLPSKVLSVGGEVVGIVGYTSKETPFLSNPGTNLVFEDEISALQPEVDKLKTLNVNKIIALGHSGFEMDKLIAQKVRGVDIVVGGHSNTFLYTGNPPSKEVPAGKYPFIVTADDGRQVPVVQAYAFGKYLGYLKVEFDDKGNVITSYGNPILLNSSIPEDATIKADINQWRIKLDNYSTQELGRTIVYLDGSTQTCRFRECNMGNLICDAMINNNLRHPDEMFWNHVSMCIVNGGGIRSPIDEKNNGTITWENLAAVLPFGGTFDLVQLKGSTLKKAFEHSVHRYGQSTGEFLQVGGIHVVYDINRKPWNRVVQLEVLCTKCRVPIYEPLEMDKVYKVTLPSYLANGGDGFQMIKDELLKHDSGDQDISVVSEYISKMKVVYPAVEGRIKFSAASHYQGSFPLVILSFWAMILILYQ

[2] = target: 5'-nucleotidase (Homo sapiens, UniProt P21589); test: Inhibition of human CD73 expressed in CHO cells incubated for 60 mins before addition of AMP and further incubated for 60 mins by colorimetric assay
5'-nucleotidase (Homo sapiens, UniProt P21589), sequence (P21589 whole entry): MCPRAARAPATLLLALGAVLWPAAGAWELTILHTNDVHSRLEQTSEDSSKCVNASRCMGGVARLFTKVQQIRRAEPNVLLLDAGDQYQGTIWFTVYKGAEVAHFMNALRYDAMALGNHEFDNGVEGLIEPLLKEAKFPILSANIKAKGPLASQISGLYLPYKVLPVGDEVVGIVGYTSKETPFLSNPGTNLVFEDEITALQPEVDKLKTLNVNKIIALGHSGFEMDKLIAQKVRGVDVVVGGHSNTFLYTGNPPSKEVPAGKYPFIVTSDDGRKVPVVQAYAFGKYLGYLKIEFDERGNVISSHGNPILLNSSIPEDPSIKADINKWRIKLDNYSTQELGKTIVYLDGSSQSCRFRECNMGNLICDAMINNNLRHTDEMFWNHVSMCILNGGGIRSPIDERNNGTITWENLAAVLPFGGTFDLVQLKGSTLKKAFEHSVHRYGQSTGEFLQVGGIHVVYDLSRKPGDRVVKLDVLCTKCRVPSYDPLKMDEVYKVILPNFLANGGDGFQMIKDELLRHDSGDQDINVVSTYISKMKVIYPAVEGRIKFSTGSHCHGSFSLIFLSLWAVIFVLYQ
Outline: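 Thawed stable CD73-CHO cells in HEPES pH 7.4 saline buffer with 0.1% glucose, 1500 cells/well. Preincubated 60 min at 37 °C with 16-point 1:3 compound dilutions (final 100–0 or 0.1–0 μM; 10 or 2% DMSO). 25 μM AMP then added, 60 min at 37 °C/5% CO2. Supernatant phosphate measured with PiColorLock Gold. Activity normalized to DMSO and no-cell wells. IC50 from a four-parameter fit.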

[3] = target: T2, Ectonucleoside triphosphate diphosphohydrolase 8 (Homo sapiens, UniProt Q5MY95); test: Inhibition of human NTPDase-8 expressed in CHO-K1 cells in presence of DNA/LTX mixture
T2 sequence (Q5MY95 whole entry): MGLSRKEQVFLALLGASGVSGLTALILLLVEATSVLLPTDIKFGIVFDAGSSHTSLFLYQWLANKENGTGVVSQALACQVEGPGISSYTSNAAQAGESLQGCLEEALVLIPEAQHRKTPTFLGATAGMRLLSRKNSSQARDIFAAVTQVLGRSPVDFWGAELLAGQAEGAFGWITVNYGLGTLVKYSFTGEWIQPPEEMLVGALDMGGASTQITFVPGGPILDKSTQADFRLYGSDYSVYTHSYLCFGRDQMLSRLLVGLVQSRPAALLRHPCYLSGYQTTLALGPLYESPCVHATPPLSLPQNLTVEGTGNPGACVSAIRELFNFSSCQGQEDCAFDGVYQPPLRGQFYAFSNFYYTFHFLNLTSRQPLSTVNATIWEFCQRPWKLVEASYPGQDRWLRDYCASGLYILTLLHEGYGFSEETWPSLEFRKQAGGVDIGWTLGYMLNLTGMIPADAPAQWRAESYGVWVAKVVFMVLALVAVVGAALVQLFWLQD
Outline: (§1)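 CHO-K1 cells transfected overnight (Lipofectamine LTX) with NTPDase2, 3 or 8 plasmid, then harvested into HEPES pH 7.4 buffer. 10,000 cells/well, 2% DMSO, 16-point 1:3 compound dilutions (final 10–0 μM), 1 h preincubation at 37 °C. ATP added at 25 (NTPDase2), 15 (NTPDase3) or 30 μM (NTPDase8), 50 min at 37 °C. Phosphate read with PiColorLock Gold at 620 nm.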

[4] = target: T3, Ectonucleoside triphosphate diphosphohydrolase 2 (Homo sapiens, UniProt Q9Y5L3); test: Inhibition of human NTPDase-2 expressed in CHO-K1 cells in presence of DNA/LTX mixture; outline: as §1
T3 sequence (Q9Y5L3 whole entry): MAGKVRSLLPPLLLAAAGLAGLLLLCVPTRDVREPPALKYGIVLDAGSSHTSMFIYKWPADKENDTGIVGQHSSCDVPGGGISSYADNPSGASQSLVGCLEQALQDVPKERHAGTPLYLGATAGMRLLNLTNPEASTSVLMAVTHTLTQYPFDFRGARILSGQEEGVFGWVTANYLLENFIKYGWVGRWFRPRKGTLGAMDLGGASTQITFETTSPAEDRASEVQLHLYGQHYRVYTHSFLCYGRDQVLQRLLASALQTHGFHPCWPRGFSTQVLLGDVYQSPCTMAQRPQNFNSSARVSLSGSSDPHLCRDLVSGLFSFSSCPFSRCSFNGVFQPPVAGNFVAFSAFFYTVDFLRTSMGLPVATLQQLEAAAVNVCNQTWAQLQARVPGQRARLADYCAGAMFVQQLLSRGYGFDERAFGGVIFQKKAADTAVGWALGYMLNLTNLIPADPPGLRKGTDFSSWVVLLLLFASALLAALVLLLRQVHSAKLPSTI

IC50 [1]: 13 nM
IC50 [2]: 2.6 nM
IC50 [3]: > 10000 nM
IC50 [4]: > 10000 nM
Structure (SMILES): O=P(O)(O)COC[C@H]1O[C@@H](n2ncc3c(NC4CCCC4)nc(Cl)nc32)[C@H](O)[C@@H]1O
